Most compounds without a hit are left out; they make up all but 1.7% or so of the library.
C2C12 statin = suppression of simvastatin myotoxicity; rescue of ATP level, % at 7.49 µM; C2C12 myotubes + simvastatin, ATP luminescence, 48 h; scaled: DMSO 0, geranylgeraniol control 100; AID 602340; 330,000 tested, 0.78% active;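 active = mean ATP rescue above about 67%, or every replicate alone reaching that limit, limit read from the data, passing the limit was not always enough; inconclusive = no clear call, values can overlap the other calls; inactive = mean under the limit and some replicate under it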;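 note: myotubes were challenged with 10 µM simvastatin during compound exposure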
SR-BI DiI-HDL act = activators of SR-BI mediated HDL lipid uptake; 320,000 tested, 0.096% active; activation, % at 12.5 µM; AID 504775; CHO ldlA[mSR-BI] cells, DiI-HDL uptake fluorescence, 3 h; 100 = double the neutral-control signal;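 active = mean replicate activation of at least 60% and every replicate at or above 60%; inconclusive = mean or all-replicate condition met, but not both; inactive = mean below 60% and not all replicates reaching 60%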;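 note: 0% = median plate neutral-control signal and 100% = twice that signal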
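material = CHO ldlA[mSR-BI] cells | medium = Ham's F12 with 0.5% BSA, HEPES 25 mM, pH 7.4 | reagent = fluorescent DiI-HDL, 10 µg/mL final | compound dosing = single-point compound dose | incubation = 3 h, 37 °C | measured by = bottom-read fluorescence, 550/595 nm | measure = HDL uptake via cellular fluorescence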
Vif imaging = HIV Vif inhibition | HEK293T cells, Vif self-association by quenched fluorescence, imaging, 24 h | inhibition, % at 7.49 µM | 340,000 tested, 0.35% active | AID 602346; in the data active = inhibition above about 50%, passing the limit was not always enough; inconclusive = no clear call, values can overlap the other calls; inactive = below about 31%
SR-BI HDL uptake = mouse SR-BI HDL lipid transfer inhibition; inhibition, % at 12.5 µM; 320,000 tested, 0.96% active; ldlA[mSR-BI] CHO cells, DiI-HDL uptake fluorescence, 3 h; AID 488896; Q61009;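 active = mean replicate inhibition of at least 70% and a set share of replicates each scoring 70 or more; inconclusive = meets just one of the two criteria; inactive = fails both criteria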;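 note: 0% = median of neutral control wells and 100% = median of positive control wells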
Target sequence (Q61009 whole entry, looked up): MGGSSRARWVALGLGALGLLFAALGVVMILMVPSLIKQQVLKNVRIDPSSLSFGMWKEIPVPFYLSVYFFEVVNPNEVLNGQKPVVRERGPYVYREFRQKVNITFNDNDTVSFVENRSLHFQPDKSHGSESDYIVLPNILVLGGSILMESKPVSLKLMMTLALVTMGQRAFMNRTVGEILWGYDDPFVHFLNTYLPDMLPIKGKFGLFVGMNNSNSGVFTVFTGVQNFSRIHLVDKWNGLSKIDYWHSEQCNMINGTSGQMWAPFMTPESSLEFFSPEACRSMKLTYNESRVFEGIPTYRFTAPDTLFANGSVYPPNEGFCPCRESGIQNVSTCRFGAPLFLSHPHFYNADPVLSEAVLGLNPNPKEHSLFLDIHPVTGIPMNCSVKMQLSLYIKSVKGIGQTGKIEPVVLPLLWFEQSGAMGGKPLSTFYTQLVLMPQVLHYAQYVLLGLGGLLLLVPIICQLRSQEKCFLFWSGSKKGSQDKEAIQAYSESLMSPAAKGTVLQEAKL
Starred values were filed as active, the others as inactive; i = inactive; ? = inconclusive; nt = no result given.

SMILES	C2C12 statin	SR-BI DiI-HDL act	Vif imaging	SR-BI HDL uptake
COc1ccc(Br)cc1CN1CCN(C(=O)Cc2ccccc2)CC1	nt	724.7*	?	i
COC(=O)[C@@H]1[C@@H](CO)[C@@H]2Cn3c(ccc(C4=CCCCC4)c3=O)[C@H]1N2C(=O)Cc1ccccn1	6.1	nt	nt	nt
COC(=O)[C@@H]1[C@@H](CO)[C@@H]2Cn3c(ccc(C4=CCCCC4)c3=O)[C@H]1N2CC1CCCC1	6.1	nt	nt	nt
OC(COCc1ccc(Cl)cc1)CN1CC=C(c2ccccc2)CC1 (configuration not stated)	-128.6	3.1	26.1	-3.1
CCCCn1c(=O)c(C(=O)Nc2ccccc2C)c(O)c2ccccc21	-54.8	-50.1	-1.1	50.1
COC(=O)CC1(Cc2ccccc2)C(=O)NC(=O)NC1=O	2.8	10.7	12.2	-10.7
O=C1OC(c2ccc([N+](=O)[O-])cc2)=N/C1=C/N1CC2CC(C1)c1cccc(=O)n1C2 (configuration not stated)	nt	18.5	52.4*	-18.5
COc1ccc(CN2CCN(C(=O)Cc3ccccc3)CC2)c(OC)c1	nt	5.0	0.6	-5.0
CCCCCCn1c(N)c(C(=O)NCCN2CCOCC2)c2nc3ccccc3nc21	111.8*	0.8	-10.2	-0.8
COC(=O)[C@@H]1[C@@H](CO)[C@@H]2Cn3c(ccc(-c4ccccc4F)c3=O)[C@H]1N2C(=O)C1CC1	-10.2	nt	nt	nt
COC(=O)[C@H]1[C@H](CO)[C@H]2Cn3c(ccc(-c4ccncc4)c3=O)[C@@H]1N2S(=O)(=O)c1ccccc1F	-16.0	nt	nt	nt
COc1ccc(CC2NCC(O)C2OC(C)=O)cc1 (configuration not stated)	113.8*	23.5	-27.8	-23.5
C=C1C(=O)O[C@@H]2C[C@@H](C)[C@@H]3C=CC(=O)[C@@]3(C)[C@@H](O)[C@H]12	-164.1	-26.9	54.3*	26.9
O=C(NN=Cc1ccc(N(CCCl)CCCl)cc1Cl)c1cccnc1	nt	-80.2	-7.0	80.2*
O=C(O)[C@@H]1[C@@H](CO)[C@@H]2Cn3c(ccc(-c4ccncc4)c3=O)[C@H]1N2S(=O)(=O)c1ccccc1F	-11.1	nt	nt	nt
COc1ccc(C#Cc2ccc([C@@H]3[C@@H](CO)N4CCCCN(C(=O)Cc5ccccc5)C[C@@H]34)cc2)cc1	8.3	nt	nt	nt
CCC(C#N)(CC)P(=S)(c1ccccc1)c1ccccc1	nt	63.2*	nt	-63.2
Cc1cc(N(CCCl)CCCl)ccc1C=NNC(=O)c1cccnc1	2.5	-88.8	13.0	88.8*
COC(=O)[C@H]1[C@H](CO)[C@H]2Cn3c(ccc(/C=C/c4ccccc4)c3=O)[C@@H]1N2CC1CCCC1	7.8	nt	nt	nt
CNc1cc(N2CCNCC2)ccc1[N+](=O)[O-]	nt	-9.2	50.9*	9.2
COc1ccc(-c2ccc3n(c2=O)C[C@@H]2[C@@H](CO)[C@H](C(=O)O)[C@H]3N2C(=O)c2ccccc2F)cc1	5.9	nt	nt	nt
NC(=O)c1cc(N2CC2)c([N+](=O)[O-])cc1[N+](=O)[O-]	5.7	-2.0	78.5*	2.0
CC(CC(C#N)(c1ccccc1)c1ccccc1)N(C)C (configuration not stated)	2.9	10.7	-5.5	-10.7
Nc1cc(Cl)c2nonc2c1[N+](=O)[O-]	nt	69.8*	1.1	-69.8
COc1ccc(Cn2c(O)c(/C=N/NC(=O)c3ccccc3O)c(=O)[nH]c2=O)cc1	nt	-97.2	-1.2	97.2*
SMILES	C2C12 statin	SR-BI DiI-HDL act	Vif imaging	SR-BI HDL uptake
CCCc1nc2ccccc2c(=O)n1-c1ccc(OC)cc1	6.5	-16.5	-0.9	16.5
Cc1nc2ccc(Cl)cn2c1P(=S)(N1CCOCC1)N1CCOCC1	93.1*	10.3	7.5	-10.3
Nc1cc(N2CCNCC2)ccc1[N+](=O)[O-]	nt	33.5	3.8	-33.5
CCC1(Oc2ccccc2)C(=O)NC(=O)NC1=O	107.9*	nt	0.6	nt
O=C(N/N=C/c1c(O)n(Cc2ccccc2)c(=O)[nH]c1=O)c1ccccc1O	9.8	-117.4	7.4	117.4*
CC=Cc1ccc2n(c1=O)C[C@@H]1[C@@H](CO)[C@H](C(=O)OC)[C@H]2N1C(=O)CC1CC1 (mixture of isomers)	11.1	nt	nt	nt
CCCCCn1c(=O)c(C(=O)Nc2ccccc2Cl)c(O)c2ccccc21	-17.4	-92.8	-1.5	92.8*
COc1cccc(CN2CCN(C(=O)COc3ccc4ccccc4c3)CC2)c1	9.2	-86.0	-3.9	86.0*
CCCCCn1c(=O)c(C(=O)NCCc2ccccc2)c(O)c2ccccc21	14.6	-74.9	-1.5	74.9*
O=C(NN=Cc1ccc(N(CCCl)CCCl)cc1)c1cc(=O)[nH]c(=O)[nH]1	2.8	22.3	3.1	-22.3
CC=Cc1ccc2n(c1=O)C[C@H]1[C@H](CO)[C@@H](C(=O)OC)[C@@H]2N1C(=O)CC (mixture of isomers)	-5.6	nt	nt	nt
CC=Cc1ccc2n(c1=O)C[C@@H]1[C@@H](CO)[C@H](C(=O)N(C)C)[C@H]2N1C (mixture of isomers)	2.2	nt	nt	nt
COC(=O)[C@@H]1[C@@H](CO)[C@@H]2Cn3c(ccc(-c4cccc(F)c4)c3=O)[C@H]1N2C(=O)CC1CC1	-7.0	nt	nt	nt
O=[N+]([O-])c1c(Cl)c(Cl)c(Cl)c(Cl)c1Cl	14.1	9.8	12.1	-9.8
CN(C)c1ccc(/C=C/C=C/c2sc3ccccc3[n+]2C)cc1	nt	-15.4	-7.6	15.4
OC(CN1CC=C(c2ccccc2)CC1)c1ccccc1 (configuration not stated)	84.1*	9.8	-0.4	-9.8
CC(=O)OC1(c2ccc(C)cc2)CN2CCC1c1ccccc12 (configuration not stated)	11.1	10.9	-0.9	-10.8
CN1CCc2nc3ccc(F)cc3c(C(N)=O)c2C1	-3.4	15.1	60.2*	-15.1
COc1ccc(Cn2c(O)c(/C=N/NC(=O)c3ccccc3)c(=O)[nH]c2=O)cc1	nt	-80.6	3.4	80.6*
O=C(N/N=C/c1c(O)n(Cc2ccc(F)cc2)c(=O)[nH]c1=O)c1ccccc1O	nt	-75.3	5.5	75.3*
CC[n+]1c(/C=C/C=C/c2ccc(N(C)C)cc2)sc2ccccc21	nt	-94.1	-16.2	94.1*
CN(C)c1ccc(NC(=O)CN2C(=O)CN=C(c3ccccc3)c3ccccc32)cc1	nt	-82.7	-1.8	82.7*
COC(=O)[C@H]1[C@H](CO)[C@H]2Cn3c(ccc(-c4ccccc4F)c3=O)[C@@H]1N2C(=O)C1CC1	-3.3	nt	nt	nt
Cn1ccnc1P(=S)(c1nccn1C)N1CCOCC1	-7.9	37.1	?	-37.1
COC(=O)[C@H]1[C@H](CO)[C@H]2Cn3c(cccc3=O)[C@@H]1N2Cc1nccs1	36.2	nt	nt	nt
COc1ccc(-c2ccc([C@H]3[C@@H](CO)N4CCCCN(C(=O)Cc5ccncc5)C[C@H]34)cc2)cc1	-12.4	nt	nt	nt
CCc1nc2ccccc2c(=O)n1-c1ccc2ccccc2c1	122.5*	-5.9	-3.0	5.9
O=C(NCNC(=O)NC1C(=O)NC(=O)N1CO)NC1C(=O)NC(=O)N1CO (configuration not stated)	6.0	3.3	122.8*	-3.3
CC(=O)OC1(Cc2ccccc2)CN2CCC1c1ccccc12 (configuration not stated)	114.0*	6.2	-10.8	-6.2

Screening results as filed in PubChem.
